Ends that are not written are not given here.
What was measured:
[1] = molecular target: T1, transporter associated with antigen processing (TAP) (Homo sapiens, UniProt Q03518+Q03519); experiment: Streptolysin O peptide transport assay; assay type: biochemical
T1 sequence (Q03518 1-748): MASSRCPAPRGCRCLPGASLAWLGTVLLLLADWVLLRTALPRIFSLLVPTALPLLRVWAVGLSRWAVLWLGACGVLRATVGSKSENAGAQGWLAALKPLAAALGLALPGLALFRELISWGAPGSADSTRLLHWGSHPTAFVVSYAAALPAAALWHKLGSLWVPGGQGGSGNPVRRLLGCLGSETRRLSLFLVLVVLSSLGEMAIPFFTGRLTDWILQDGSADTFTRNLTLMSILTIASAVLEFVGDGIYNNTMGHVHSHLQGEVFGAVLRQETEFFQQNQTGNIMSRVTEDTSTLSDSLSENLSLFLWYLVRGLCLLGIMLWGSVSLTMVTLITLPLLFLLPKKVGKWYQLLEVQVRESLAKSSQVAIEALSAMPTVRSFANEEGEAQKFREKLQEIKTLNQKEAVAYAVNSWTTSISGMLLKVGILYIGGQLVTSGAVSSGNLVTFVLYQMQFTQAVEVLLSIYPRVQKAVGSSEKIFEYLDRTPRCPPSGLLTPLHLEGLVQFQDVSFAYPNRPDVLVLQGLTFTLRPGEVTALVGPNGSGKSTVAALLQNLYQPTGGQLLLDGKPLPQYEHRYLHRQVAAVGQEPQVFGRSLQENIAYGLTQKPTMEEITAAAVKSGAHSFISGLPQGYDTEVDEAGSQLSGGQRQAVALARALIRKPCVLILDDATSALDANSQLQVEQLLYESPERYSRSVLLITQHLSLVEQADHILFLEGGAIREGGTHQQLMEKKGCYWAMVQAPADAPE
T1 sequence (Q03519 1-686): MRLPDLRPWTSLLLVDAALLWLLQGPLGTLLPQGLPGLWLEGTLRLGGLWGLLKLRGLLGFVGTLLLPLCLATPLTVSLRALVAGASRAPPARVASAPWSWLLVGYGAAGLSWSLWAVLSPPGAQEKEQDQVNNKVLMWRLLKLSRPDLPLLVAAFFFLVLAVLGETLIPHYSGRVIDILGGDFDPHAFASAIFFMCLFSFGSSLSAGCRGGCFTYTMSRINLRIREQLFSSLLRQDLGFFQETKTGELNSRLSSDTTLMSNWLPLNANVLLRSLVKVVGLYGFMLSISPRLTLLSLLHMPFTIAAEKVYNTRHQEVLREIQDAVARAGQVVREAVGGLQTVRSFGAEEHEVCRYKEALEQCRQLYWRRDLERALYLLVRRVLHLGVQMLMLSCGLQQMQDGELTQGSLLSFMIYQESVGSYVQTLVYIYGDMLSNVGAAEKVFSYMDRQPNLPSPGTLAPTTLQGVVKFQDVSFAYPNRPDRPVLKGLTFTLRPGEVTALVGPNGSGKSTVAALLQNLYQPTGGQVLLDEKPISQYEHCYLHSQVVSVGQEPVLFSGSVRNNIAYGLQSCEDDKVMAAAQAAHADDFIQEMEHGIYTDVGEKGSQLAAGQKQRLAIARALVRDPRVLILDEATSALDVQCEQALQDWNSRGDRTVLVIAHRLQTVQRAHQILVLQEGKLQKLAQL
Outline: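 TAP+ T1 TxB hybrid cells (10^6/sample; grown in RPMI 1640, 4 mM Hepes, 5% FCS, 3 mM l-glutamine) permeabilised with streptolysin O (15 U/ml) for 15 min on ice. Then 5 min at 37°C with 100 ng chloramine-T 125I-labelled reporter peptide, ATP (100 mM stock) and competitor peptide dilutions. TAP-negative T2 cells served as negative control. Duplicates; triplicates for T2 and uninhibited T1.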

HLA-A*0201 molecules = HLA-A*0201 molecules (Homo sapiens, UniProt P04439, D140Y/D185E/D98H/E176V/E277Q/G131W/G231S/I119V/I121R/I166T/I218V/L300P/L318F/N151K/N90K/P208A/P217A/Q86G/Q94H/R138H/R169H/T345S); experiment: Class I peptide-binding affinity assay

HPTLDKVLEV [HPTLDKVLEV]
IC50 [1]: 355 µM

KSADHPTLDKVLEV [KSADHPTLDKVLEV]
IC50 [1]: 102 µM

PTLDKVLEV [PTLDKVLEV]
IC50 [1]: 175 µM

RTLDKVLEV [RTLDKVLEV]
IC50 [1]: 30 to 45 µM
IC50 (HLA-A*0201 molecules): 0.04 µM
